Activity calls are given as the source filed them. No cut-off for these calls is given here.
Experiments:
[1] = target: T1, Dual specificity protein kinase CLK1 (Homo sapiens, UniProt P49759); assay: Inhibition of recombinant Clk1 (unknown origin) using GRSRSRSRSR peptide substrate
Summary of the method: (§1)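 Kinase activity was measured in a cell-free assay with recombinant enzyme and peptide substrate at 100 μM ATP. Values are reported as IC50.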
Target sequence in this assay (P49759 whole entry): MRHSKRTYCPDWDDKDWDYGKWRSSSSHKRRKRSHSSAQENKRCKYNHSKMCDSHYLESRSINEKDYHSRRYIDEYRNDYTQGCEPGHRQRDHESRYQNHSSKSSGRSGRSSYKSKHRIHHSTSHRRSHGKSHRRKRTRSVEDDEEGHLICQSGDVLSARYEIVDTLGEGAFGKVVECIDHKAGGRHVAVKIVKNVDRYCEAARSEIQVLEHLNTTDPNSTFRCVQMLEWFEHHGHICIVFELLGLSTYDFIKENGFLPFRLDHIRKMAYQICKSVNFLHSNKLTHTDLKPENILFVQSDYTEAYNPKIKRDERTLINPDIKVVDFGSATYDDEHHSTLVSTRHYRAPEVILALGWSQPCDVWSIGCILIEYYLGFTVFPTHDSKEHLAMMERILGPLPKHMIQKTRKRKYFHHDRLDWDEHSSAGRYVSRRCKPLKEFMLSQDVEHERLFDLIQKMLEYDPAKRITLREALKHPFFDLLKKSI

[2] = target: T2, Dual specificity tyrosine-phosphorylation-regulated kinase 1A (Homo sapiens, UniProt Q13627); assay: Inhibition of recombinant Dyrk1A (unknown origin) using KKISGRLSPIMTEQ-NH2 peptide substrate; summary of the method: as §1
[3] = target: T3, Dual specificity tyrosine-phosphorylation-regulated kinase 2 (Homo sapiens) (UniProt Q92630); assay: Inhibition of recombinant Dyrk2 (unknown origin) using KKISGRLSPIMTEQ-NH2 peptide substrate at 5 uM
T3 sequence (whole entry): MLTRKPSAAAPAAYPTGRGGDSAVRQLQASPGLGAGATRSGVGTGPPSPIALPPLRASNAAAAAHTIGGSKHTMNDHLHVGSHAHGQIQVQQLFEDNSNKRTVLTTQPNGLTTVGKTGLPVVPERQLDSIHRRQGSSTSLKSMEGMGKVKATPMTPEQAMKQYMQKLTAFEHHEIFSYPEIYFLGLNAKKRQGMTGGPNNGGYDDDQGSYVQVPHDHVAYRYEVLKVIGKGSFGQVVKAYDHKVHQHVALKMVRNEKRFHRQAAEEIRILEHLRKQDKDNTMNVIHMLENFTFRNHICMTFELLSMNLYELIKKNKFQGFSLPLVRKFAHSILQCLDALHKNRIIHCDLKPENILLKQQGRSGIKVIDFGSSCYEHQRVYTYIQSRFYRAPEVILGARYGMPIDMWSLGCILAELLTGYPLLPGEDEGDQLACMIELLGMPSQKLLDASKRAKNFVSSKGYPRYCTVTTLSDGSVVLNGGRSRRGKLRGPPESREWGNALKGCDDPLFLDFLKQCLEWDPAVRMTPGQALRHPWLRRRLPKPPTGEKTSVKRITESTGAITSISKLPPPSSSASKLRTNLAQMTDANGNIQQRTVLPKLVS

[4] = target: T4, Dual specificity tyrosine-phosphorylation-regulated kinase 1B (Homo sapiens, UniProt Q9Y463); assay: Inhibition of recombinant Dyrk1B (unknown origin) using KKISGRLSPIMTEQ-NH2 peptide substrate
Target sequence in this assay (Q9Y463 whole entry): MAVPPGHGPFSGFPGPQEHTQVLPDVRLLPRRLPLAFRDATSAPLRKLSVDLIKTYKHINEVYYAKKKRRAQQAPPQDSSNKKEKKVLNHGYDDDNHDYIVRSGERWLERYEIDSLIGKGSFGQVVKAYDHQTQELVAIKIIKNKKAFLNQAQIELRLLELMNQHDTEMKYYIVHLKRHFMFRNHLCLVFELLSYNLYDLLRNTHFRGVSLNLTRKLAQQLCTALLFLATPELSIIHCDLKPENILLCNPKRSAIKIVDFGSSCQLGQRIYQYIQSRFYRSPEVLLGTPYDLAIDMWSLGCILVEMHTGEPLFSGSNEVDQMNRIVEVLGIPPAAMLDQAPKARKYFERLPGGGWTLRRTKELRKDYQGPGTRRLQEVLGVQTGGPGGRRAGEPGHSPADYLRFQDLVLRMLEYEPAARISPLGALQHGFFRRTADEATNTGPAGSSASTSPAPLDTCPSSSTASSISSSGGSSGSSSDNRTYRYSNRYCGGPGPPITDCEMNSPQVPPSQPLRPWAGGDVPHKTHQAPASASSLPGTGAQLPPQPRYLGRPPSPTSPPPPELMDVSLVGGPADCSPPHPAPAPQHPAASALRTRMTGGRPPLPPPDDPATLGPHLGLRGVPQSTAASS

[5] = target: Casein kinase II subunit alpha (Homo sapiens) (UniProt P68400); assay: Inhibition of CK2alpha (unknown origin) at 5 uM
Casein kinase II subunit alpha (Homo sapiens), sequence (P68400 whole entry, looked up): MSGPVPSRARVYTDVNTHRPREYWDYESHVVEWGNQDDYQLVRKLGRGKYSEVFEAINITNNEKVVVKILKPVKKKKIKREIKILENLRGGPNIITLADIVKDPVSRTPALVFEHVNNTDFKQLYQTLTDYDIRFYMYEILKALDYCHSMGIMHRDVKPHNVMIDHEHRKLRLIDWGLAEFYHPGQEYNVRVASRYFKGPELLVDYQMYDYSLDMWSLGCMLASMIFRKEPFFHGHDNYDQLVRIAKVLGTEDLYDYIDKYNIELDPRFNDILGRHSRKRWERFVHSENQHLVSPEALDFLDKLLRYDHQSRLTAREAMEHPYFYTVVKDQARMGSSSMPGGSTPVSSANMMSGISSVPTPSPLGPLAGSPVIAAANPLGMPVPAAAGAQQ

[6] = target: T4, Dual specificity tyrosine-phosphorylation-regulated kinase 1B; assay: Inhibition of recombinant Dyrk1B (unknown origin) using KKISGRLSPIMTEQ-NH2 peptide substrate at 5 uM
Target sequence in this assay (Q9Y463 whole entry, looked up): as the sequence (Q9Y463 whole entry) above

[7] = Modulation of Clk/sty pre-mRNA splicing in human STO cells assessed as concentration required to increase in mature Clk1 mRNA level by RT-PCR analysis relative to control
[8] = Modulation of Clk/sty pre-mRNA splicing in human STO cells assessed as concentration required to 5 fold increase in mature Clk1 mRNA level by RT-PCR analysis
[9] = Modulation of Clk/sty pre-mRNA splicing in human STO cells assessed as concentration required to increase in mature Clk1 mRNA level by RT-PCR analysis
[10] = target: T5, 17-beta-hydroxysteroid dehydrogenase type 1 (Homo sapiens) (UniProt P14061); assay: Inhibition of 17-betaHSD1 (unknown origin) at 5 uM
T5 sequence (whole entry): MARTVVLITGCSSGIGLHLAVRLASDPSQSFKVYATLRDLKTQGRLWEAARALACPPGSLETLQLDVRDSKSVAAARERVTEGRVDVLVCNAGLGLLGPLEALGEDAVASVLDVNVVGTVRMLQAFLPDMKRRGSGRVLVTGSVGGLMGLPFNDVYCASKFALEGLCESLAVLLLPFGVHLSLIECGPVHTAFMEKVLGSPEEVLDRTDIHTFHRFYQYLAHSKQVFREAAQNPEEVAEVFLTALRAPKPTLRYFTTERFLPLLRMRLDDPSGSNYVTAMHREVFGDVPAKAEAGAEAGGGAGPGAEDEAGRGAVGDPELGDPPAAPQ

STO = assay: Modulation of pre-mRNA splicing in human STO cells assessed as increase in mature Clk1 mRNA production at 10 to 20 uM by RT-PCR analysis
[11] = Modulation of Clk/sty pre-mRNA splicing in human STO cells assessed as concentration required to increase in mature Clk2 mRNA level by RT-PCR analysis; assay type: functional, cell-based; details: in the assay text read “Clk1” for “Clk2”
Summary of the method: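 STO cells were treated for 4 h with compound added to the culture medium, with 0.05% DMSO as control. Total RNA was purified, and the Clk1/Sty splicing pattern was analysed by RT-PCR. Read-outs were the concentration for a 5-fold increase, the concentration for half-maximal generation of mature Clk1 mRNA, and the maximum fold increase over DMSO. Data are means of three independent experiments run in triplicate.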

[12] = target: T2, Dual specificity tyrosine-phosphorylation-regulated kinase 1A; assay: Inhibition of recombinant Dyrk1A (unknown origin) using KKISGRLSPIMTEQ-NH2 peptide substrate at 5 uM
[13] = target: T1, Dual specificity protein kinase CLK1; assay: Inhibition of recombinant Clk1 (unknown origin) using GRSRSRSRSR peptide substrate at 5 uM
Target sequence in this assay (P49759 whole entry, looked up): as the sequence (P49759 whole entry) above

[14] = target: T6, 17-beta-hydroxysteroid dehydrogenase type 1 (Homo sapiens, UniProt P14061); assay: Inhibition of 17-betaHSD1 (unknown origin)
T6 sequence (P14061 whole entry): T5 sequence (whole entry)

| SMILES | IC50 [1] [nM] | IC50 [2] [nM] | inhibition [3] [%] | IC50 [4] [nM] | inhibition [5] [%] | inhibition [6] [%] | fold change (FC) [7] | Activity [8] [µM] | EC50 [9] [nM] | inhibition [10] | Activity (STO) | EC50 [11] [nM] | inhibition [12] [%] | inhibition [13] [%] | IC50 [14] [nM] |
| --- | --- | --- | --- | --- | --- | --- | --- | --- | --- | --- | --- | --- | --- | --- | --- |
| O=C(c1ccc(O)cc1)c1cc2cc(O)ccc2s1 | 300 | 3400 | 25 | 800 | 33 |  |  |  |  |  |  |  |  |  |  |
| O=C(c1cc2cc(O)ccc2s1)c1cc(O)ccc1F | 50 | 2000 | 30 | 400 | 20 |  |  |  |  |  |  |  |  |  |  |
| O=C(c1cccc(O)c1)c1cc2ccccc2s1 |  | 42000 | 15 |  | 24 | 6 |  |  |  |  |  |  |  |  |  |
| COc1ccc2sc(C(=O)N(C)OC)cc2c1 | 100 | 900 | 41 | 1600 |  |  | 8.1 | 2.4 | 2100 | inactive |  |  |  |  |  |
| O=C(c1cccc(O)c1)c1cc2cc(O)ccc2s1 | 100 | 400 | 49 | 200 | 12 |  |  |  |  |  | Active |  |  |  |  |
| Cn1c(C(=O)c2cccc(O)c2)cc2cc(O)ccc21 | 2100 | 3400 | 25 | 2700 | 31 |  |  |  |  |  |  |  |  |  |  |
| O=C(c1ccc(F)c(O)c1)c1cc2cc(O)ccc2s1 | 300 | 1200 | 27 | 400 | 15 |  |  |  |  |  |  |  |  |  |  |
| CC(=O)c1cc2cc(O)ccc2s1 | 60 | 200 | 46 | 100 | 9 |  | 21.4 | 1.1 |  | inactive | Active | 8900 |  |  |  |
| O=C(c1cccc(O)c1)c1cc2cc(O)ccc2[nH]1 | 2000 | 15000 | 24 |  | 22 | 41 |  |  |  |  |  |  |  |  |  |
| COc1cccc(C(=O)c2cc3cc(OC)ccc3s2)c1 |  |  | -7 |  |  | 40 |  |  |  |  |  |  | 10 | 47 |  |
| N#Cc1cccc(C(=O)c2cc3cc(O)ccc3s2)c1 | 400 | 6000 | 6 | 2300 | 10 |  |  |  |  |  |  |  |  |  |  |
| CCN1/C(=C/C(C)=O)Sc2ccc(OC)cc21 |  |  |  |  |  |  | 17 | 3.1 |  |  |  | 6600 |  |  |  |
| O=C(c1cccc(O)c1)c1cc2cc(O)ccc2o1 | 1900 | 3100 | 34 | 6100 | 21 |  |  |  |  |  |  |  |  |  |  |
| O=C(c1ccccc1)c1cc2cc(O)ccc2s1 | 200 | 2000 | 37 | 1000 | 13 |  |  |  |  |  |  |  |  |  |  |
| O=C(c1ccc(O)cc1)c1cc2cc(O)ccc2o1 | 1000 | 9700 | 38 | 1300 | 17 |  |  |  |  |  |  |  |  |  |  |
| Cc1cc(C(=O)c2cc3cc(O)ccc3s2)ccc1O |  | 11000 | 8 | 7000 |  |  |  |  |  |  |  |  |  | 25 |  |
| Cc1ccc(C(=O)c2cc3cc(O)ccc3s2)cc1O | 50 | 200 | 50 | 200 | 10 |  | 9.5 | 1.9 |  |  | Active | 1800 |  |  | 195 |
| O=C(c1cccc(O)c1)c1ccc2cc(O)ccc2c1 | 1900 | 2900 |  | 2300 |  |  |  |  |  |  |  |  |  |  |  |
